According to ChEMBL document CHEMBL1132699, “Synthesis and biological evaluation of 2',3'-didehydro-2',3'- dideoxy-5-fluorocytidine (D4FC) analogues: discovery of carbocyclic nucleoside triphosphates with potent inhibitory activity against HIV-1 reverse transcriptase” (J Med Chem, 1999):

What was measured:
[1] = tested on: Human immunodeficiency virus 1; assay: (§1) Tested in vitro for anti HIV-1 activity against PBM cells; format: functional; conditions: Human immunodeficiency virus 1, PBMC
HepG2 = assay: Tested in vitro for anticancer activity against HepG2 cells; format: functional, cell-based; conditions: Homo sapiens
SK-MEL-28 [2] = assay: Tested in vitro for anticancer activity against SK-MEL-28 cells; format: functional, cell-based; conditions: Homo sapiens
[3] = Tested in vitro for cytotoxicity against PBM cells; format: functional, cell-based; conditions: Homo sapiens, PBMC
SK-MES-1 = assay: Tested in vitro for anticancer activity against SK-MES-1 cells; format: functional, cell-based; conditions: Homo sapiens
Vero = assay: Tested in vitro for cytotoxicity against Vero cells; format: functional, cell-based; conditions: Chlorocebus sabaeus
CCRF-CEM = assay: Tested in vitro for anticancer activity against CEM cells; format: functional, cell-based; conditions: Homo sapiens
9L [4] = assay: The compound was tested in vitro for anticancer activity against 9L cells; format: functional, cell-based; conditions: Rattus norvegicus
In short: (§2)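 Growth inhibition in human or rat tumour cell lines. Cells cultured with drug in 96-well plates for 5 days (LNCaP, SK-MES-1), 4 days (CEM, MCF-7, SK-MEL-28, HepG2, 9L) or 3 days (PC-3). Solvent-exposed untreated cells served as negative control. Viable, actively metabolizing cells were read by MTT assay. DMSO stocks (40 mM) were diluted in growth medium. IC50 in μM.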

LNCaP = assay: Tested in vitro for anticancer activity against LNCaP cells; format: functional, cell-based; conditions: Homo sapiens
[5] = tested on: Human immunodeficiency virus 1; assay: as §1; format: functional, organism-based; conditions: Human immunodeficiency virus 1, PBMC
MCF7 = assay: Tested in vitro for anticancer activity against MCF-7 cells; format: functional, cell-based; conditions: Homo sapiens
PC-3 = assay: Tested in vitro for anticancer activity against PC-3 cells; format: functional, cell-based; conditions: Homo sapiens
[6] = molecular target: Human immunodeficiency virus type 1 reverse transcriptase (Human immunodeficiency virus 1) (UniProt Q72547); assay: (§3) The compound was tested for inhibitory activity against Recombinant HIV-1 reverse transcriptase
In short: (§4)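 Extension assay with HIV-1 p66/51 heterodimer RT (1 unit) and r(I)n·(dC)12-18 template-primer (0.05 units/mL). Buffer: Tris-HCl pH 8.0, KCl, MgCl2, DTT, 100 μg/mL BSA, 1 μM [3H]dCTP. Incubated 1 h at 37 °C, stopped with cold 10% TCA/0.05% sodium pyrophosphate for 30 min at 4 °C. Precipitate filter-harvested and counted by beta counting. 3TC-TP served as positive control.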

[7] = molecular target: Human immunodeficiency virus type 1 reverse transcriptase (Human immunodeficiency virus 1, UniProt Q72547); assay: as §3; in short: as §4
9L [8] = assay: Tested in vitro for anticancer activity against 9L cells; format: functional, cell-based; conditions: Rattus norvegicus; in short: as §2
SK-MEL-28 [9] = assay: The compound was tested in vitro for anticancer activity against SK-MEL-28 cells; format: functional, cell-based; conditions: Homo sapiens; in short: as §2

| SMILES | EC90 [1] [µM] | IC50 (HepG2) [µM] | IC50 (SK-MEL-28 [2]) [µM] | IC50 [3] [µM] | IC50 (SK-MES-1) [µM] | IC50 (Vero) [µM] | IC50 (CCRF-CEM) [µM] | IC50 (9L [4]) [µM] | IC50 (LNCaP) [µM] | EC50 [5] [µM] | IC50 (MCF7) [µM] | IC50 (PC-3) [µM] | IC90 [6] [µM] | IC50 [7] [µM] | IC50 (9L [8]) [µM] | IC50 (SK-MEL-28 [9]) [µM] |
| --- | --- | --- | --- | --- | --- | --- | --- | --- | --- | --- | --- | --- | --- | --- | --- | --- |
| O=c1[nH]c(=O)n([C@@H]2C=C[C@@H](CO)O2)cc1F | 23 | 37.1 | 9.8 | 47.4 | 10 | 3 | 11.4 | 2.4 | 85.8 | 7.5 | 67.3 | > 100 |  |  |  |  |
| Nc1ccn(C2C=CC(COP(=O)(O)OP(=O)(O)OP(=O)(O)O)C2)c(=O)n1 (racemic) |  |  |  |  |  |  |  |  |  |  |  |  | 3.4 | 0.38 |  |  |
| CCCC(=O)OC[C@@H]1C=C[C@H](n2cc(F)c(N)nc2=O)O1 | 0.61 | > 100 | > 100 | > 100 | > 100 | > 100 | > 100 |  | > 100 | 0.15 | > 100 | > 100 |  |  | > 100 |  |
| Nc1nc(=O)n(C2C=CC(CO)C2)cc1F (stereo not given) | 71 |  |  | > 100 |  | > 100 | > 100 |  |  | 8.2 |  |  |  |  |  |  |
| CCCCC(=O)OC[C@@H]1C=C[C@H](n2cc(F)c(N)nc2=O)O1 | 0.34 | > 100 | > 100 | > 100 | > 100 | > 100 | 124 |  | > 100 | 0.056 | > 100 | > 100 |  |  |  |  |
| CC(=O)Nc1nc(=O)n([C@H]2C=C[C@@H](CO)O2)cc1F | 6 | > 100 | 108 | > 100 | 84.6 | 103 | 14.7 |  | > 100 | 1 | 62.9 | > 100 |  |  |  |  |
| CC(=O)OC[C@@H]1C=C[C@H](n2cc(F)c(N)nc2=O)O1 | 0.4 | > 100 | > 100 | > 100 | > 100 | > 100 | > 100 |  |  | 0.13 |  | > 100 |  |  |  |  |
| O=C1NC(O)C(F)=CN1[C@H]1C=C[C@@H](CO)O1 (stereo not given in full) | 23 | 59.3 | 21.7 | 32.2 | 4.2 | 7.9 | 9.1 |  | 67.8 | 7.9 | 54.1 | 63 |  |  | 1.2 |  |
| Nc1ccc([C@@H]2CS[C@H](OP(=O)(O)OP(=O)(O)OP(=O)(O)O)O2)c(=O)[nH]1 |  |  |  |  |  |  |  |  |  |  |  |  |  | 3.6 |  |  |
| C[C@@H]1C[C@@H]([C@H](O)CC2CC(=O)NC(=O)C2)C(=O)[C@@H](C)C1 [CYCLOHEXIMIDE] |  | 2.5 | 1 | 2.1 | 2.7 | 1.2 | 0.12 |  | 1.2 |  | 1.5 | 3.5 |  |  | 0.2 |  |
| Nc1nc(=O)n([C@H]2C=C[C@@H](CO)O2)cc1I | > 10 | > 100 | > 100 | 98.3 | > 100 | > 100 | 107 |  | > 100 | > 10 | > 100 | > 100 |  |  |  |  |
| Nc1nc(=O)n([C@@H]2C=C[C@@H](CO)O2)cc1F | 70 | > 100 | > 100 | > 100 | > 100 | > 100 | > 100 |  | > 100 | 20 | > 100 | > 100 |  |  | > 100 |  |
| Cc1cn([C@H]2C[C@H](N=[N+]=[N-])[C@@H](CO)O2)c(=O)[nH]c1=O [ZIDOVUDINE] | 0.02 |  |  | > 100 | > 100 |  |  |  |  | 0.002 | > 10 |  |  |  |  | > 10 |
| CCCNc1nc(=O)n([C@H]2C=C[C@@H](CO)O2)cc1F | > 100 | > 100 | > 100 | 34.7 | > 100 | > 100 | > 100 |  | > 100 | > 100 | > 100 | > 100 |  |  |  |  |
| Nc1ccn(C2C=CC(CO)C2)c(=O)n1 (stereo not given) | 59.9 |  |  | > 100 |  | > 100 | > 100 |  |  | 9 |  |  |  |  |  |  |
| O=c1[nH]cc(F)c(=O)[nH]1 [FLUOROURACIL] |  | 37.9 | 4.5 | 5 | 13.1 | 6.81 | 90.5 |  | > 100 |  | 41 | > 100 |  |  | 1 |  |
| Nc1nc(=O)n(C2C=CC(COP(=O)(O)OP(=O)(O)OP(=O)(O)O)C2)cc1F (racemic) |  |  |  |  |  |  |  |  |  |  |  |  | 4 | 0.4 |  |  |
| Nc1nc(=O)n([C@H]2C=C[C@@H](CO)O2)cc1F [DEXELVUCITABINE] | 0.77 | > 100 | > 100 | > 100 | > 100 | > 100 | > 100 |  | > 100 | 0.046 | > 100 | > 10 |  |  |  |  |
| Nc1nc(=O)n([C@@H]2C=C[C@H](CO)O2)cc1F [ELVUCITABINE] | 0.16 | 118 | > 100 | 12.9 | 99.1 | 9.4 | 0.46 |  | 55.2 | 0.034 | 82.8 | > 100 |  |  |  |  |
| Nc1ccc([C@@H]2CS[C@H](OP(=O)(O)OP(=O)(O)OP(=O)(O)O)O2)c(O)n1 |  |  |  |  |  |  |  |  |  |  |  |  | 29.8 |  |  |  |
| Nc1nc(=O)n([C@H]2C=C[C@@H](CO)O2)cc1Br | > 10 | > 100 | > 100 | 91.6 | > 100 | > 100 | 42.5 |  | > 100 | > 10 | > 100 | > 100 |  |  |  |  |
| O=c1[nH]c(=O)n([C@@H]2C=C[C@H](CO)O2)cc1F | 3 | 35.4 | 7.45 | 2.3 | 4.6 | 32 | 12.9 |  | 57.2 | 0.26 | 15.8 | 83.4 |  |  | 1.9 |  |
| Nc1nc(=O)n([C@H]2C=C[C@@H](COP(=O)(O)OP(=O)(O)OP(=O)(O)O)C2)cc1F (racemic) |  |  |  |  |  |  |  |  |  |  |  |  | 2.2 | 0.27 |  |  |
